Laboratory results taken from the M2OR odorant receptor database.

Key:
Details in all cases: stereoisomer not certain
[1] = molecular target: T1, OR10G2 (Homo sapiens) (UniProt Q8NGC3)
T1 sequence (whole entry): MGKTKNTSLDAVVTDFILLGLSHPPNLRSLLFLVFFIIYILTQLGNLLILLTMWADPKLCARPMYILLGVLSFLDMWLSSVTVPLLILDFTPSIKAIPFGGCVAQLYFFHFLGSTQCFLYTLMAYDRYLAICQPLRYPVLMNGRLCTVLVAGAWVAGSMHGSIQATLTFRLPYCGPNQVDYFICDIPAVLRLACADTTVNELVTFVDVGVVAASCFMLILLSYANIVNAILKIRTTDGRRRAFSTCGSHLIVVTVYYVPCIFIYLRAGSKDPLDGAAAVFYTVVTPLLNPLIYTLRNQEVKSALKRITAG
How it was run: (§1)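 Transient luciferase assays in mammalian cell lines were common, though methods varied by source. The values come from published papers and their supplementary material, with extra details from the original authors when needed. Responsive refers to a measured signal the original authors judged statistically different from baseline, and non-responsive (inactive) to the remainder.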

[2] = molecular target: T2, OR10G3 (Homo sapiens) (UniProt Q8NGC4)
T2 sequence (whole entry): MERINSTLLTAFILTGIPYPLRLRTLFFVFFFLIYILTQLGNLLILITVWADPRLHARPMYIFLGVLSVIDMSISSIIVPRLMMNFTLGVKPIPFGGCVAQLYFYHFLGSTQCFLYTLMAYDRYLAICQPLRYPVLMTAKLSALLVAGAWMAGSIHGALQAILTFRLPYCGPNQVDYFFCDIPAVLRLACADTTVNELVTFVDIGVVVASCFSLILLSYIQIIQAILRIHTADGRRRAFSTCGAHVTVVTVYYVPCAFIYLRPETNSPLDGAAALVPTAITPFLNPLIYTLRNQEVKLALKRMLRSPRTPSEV
How it was run: as §1

[3] = molecular target: T3, OR10G4 (Homo sapiens) (UniProt Q8NGN3)
T3 sequence (whole entry): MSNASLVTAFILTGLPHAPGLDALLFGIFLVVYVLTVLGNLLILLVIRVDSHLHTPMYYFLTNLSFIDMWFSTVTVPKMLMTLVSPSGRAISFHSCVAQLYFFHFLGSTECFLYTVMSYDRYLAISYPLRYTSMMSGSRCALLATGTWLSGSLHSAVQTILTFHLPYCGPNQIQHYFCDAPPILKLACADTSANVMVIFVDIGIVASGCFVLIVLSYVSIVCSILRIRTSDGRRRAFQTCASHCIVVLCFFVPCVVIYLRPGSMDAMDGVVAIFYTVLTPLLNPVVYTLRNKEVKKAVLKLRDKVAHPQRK
How it was run: as §1

[4] = molecular target: T4, OR10G6 (Homo sapiens) (UniProt Q8NH81)
T4 sequence (whole entry): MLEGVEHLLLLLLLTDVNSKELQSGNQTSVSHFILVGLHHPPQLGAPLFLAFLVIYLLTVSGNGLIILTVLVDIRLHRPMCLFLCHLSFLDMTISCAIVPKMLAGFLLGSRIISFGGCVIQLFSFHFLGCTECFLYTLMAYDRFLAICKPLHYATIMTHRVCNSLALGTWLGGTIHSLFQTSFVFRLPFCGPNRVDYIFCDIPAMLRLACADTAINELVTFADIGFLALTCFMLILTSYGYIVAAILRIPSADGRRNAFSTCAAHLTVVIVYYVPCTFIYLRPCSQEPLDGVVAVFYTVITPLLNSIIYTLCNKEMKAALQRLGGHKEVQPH
How it was run: as §1

[5] = molecular target: T5, OR10G7 (Homo sapiens) (UniProt Q8NGN6)
T5 sequence (whole entry): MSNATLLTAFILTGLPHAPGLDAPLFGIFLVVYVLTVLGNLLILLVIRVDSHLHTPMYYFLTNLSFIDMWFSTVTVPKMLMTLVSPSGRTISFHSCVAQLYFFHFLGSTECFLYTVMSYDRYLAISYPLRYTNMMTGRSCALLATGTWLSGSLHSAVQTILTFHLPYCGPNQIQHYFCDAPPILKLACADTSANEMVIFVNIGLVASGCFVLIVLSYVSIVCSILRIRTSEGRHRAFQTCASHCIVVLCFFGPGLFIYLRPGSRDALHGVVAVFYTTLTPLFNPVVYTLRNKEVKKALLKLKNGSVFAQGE
How it was run: as §1

[6] = molecular target: T6, OR10G8 (Homo sapiens) (UniProt Q8NGN5)
T6 sequence (whole entry): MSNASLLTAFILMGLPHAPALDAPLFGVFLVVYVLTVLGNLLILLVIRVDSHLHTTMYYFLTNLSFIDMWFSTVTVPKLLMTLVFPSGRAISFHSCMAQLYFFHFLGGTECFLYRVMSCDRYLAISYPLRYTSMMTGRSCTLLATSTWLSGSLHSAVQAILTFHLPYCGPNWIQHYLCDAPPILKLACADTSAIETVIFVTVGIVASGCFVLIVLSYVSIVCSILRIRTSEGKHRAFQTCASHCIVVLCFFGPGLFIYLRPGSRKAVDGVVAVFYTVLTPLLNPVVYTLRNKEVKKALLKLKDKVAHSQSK
How it was run: as §1

[7] = molecular target: T7, OR10G9 (Homo sapiens) (UniProt Q8NGN4)
T7 sequence (whole entry): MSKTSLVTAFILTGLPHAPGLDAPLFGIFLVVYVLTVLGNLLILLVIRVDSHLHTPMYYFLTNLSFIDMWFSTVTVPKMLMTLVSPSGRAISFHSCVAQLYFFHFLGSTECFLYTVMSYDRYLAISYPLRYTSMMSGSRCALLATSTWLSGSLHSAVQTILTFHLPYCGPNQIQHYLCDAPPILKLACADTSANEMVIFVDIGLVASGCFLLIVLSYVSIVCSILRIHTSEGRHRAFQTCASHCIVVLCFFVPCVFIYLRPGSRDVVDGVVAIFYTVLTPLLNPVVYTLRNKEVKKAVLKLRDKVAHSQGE
How it was run: as §1

[8] = molecular target: T8, OR10H1 (Homo sapiens) (UniProt Q9Y4A9)
T8 sequence (whole entry): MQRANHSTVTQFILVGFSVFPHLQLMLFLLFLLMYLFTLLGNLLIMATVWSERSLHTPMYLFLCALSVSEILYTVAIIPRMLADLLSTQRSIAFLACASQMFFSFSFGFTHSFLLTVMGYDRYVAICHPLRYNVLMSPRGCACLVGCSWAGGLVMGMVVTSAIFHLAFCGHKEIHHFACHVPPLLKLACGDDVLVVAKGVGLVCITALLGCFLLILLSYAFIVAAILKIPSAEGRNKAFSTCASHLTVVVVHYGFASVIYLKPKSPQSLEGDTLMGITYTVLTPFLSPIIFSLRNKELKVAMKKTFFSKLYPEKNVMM
How it was run: as §1

[9] = molecular target: T9, OR10H2 (Homo sapiens) (UniProt O60403)
T9 sequence (whole entry): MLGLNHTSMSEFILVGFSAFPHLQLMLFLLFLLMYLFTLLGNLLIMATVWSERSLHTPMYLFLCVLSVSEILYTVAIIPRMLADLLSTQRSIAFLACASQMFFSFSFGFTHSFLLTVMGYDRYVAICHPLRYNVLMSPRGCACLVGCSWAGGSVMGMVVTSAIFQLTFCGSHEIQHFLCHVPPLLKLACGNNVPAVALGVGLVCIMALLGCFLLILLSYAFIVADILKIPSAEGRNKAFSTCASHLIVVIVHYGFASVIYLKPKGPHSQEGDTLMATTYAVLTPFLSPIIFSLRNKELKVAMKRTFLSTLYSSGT
How it was run: as §1

[10] = molecular target: T10, OR10H3 (Homo sapiens) (UniProt O60404)
T10 sequence (whole entry): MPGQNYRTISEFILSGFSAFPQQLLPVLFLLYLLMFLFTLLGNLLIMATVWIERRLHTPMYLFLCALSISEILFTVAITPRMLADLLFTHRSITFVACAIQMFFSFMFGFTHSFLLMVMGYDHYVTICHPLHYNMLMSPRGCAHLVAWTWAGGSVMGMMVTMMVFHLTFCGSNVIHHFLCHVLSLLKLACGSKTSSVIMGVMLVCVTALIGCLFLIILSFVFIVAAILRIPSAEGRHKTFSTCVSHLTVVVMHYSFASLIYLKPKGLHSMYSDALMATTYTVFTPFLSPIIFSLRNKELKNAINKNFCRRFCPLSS
How it was run: as §1

Measured: odorant receptor agonist call;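 further: active if original authors judged signal statistically different from baseline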

CC1=C(O)C(=O)OC1C (stereo not given)
inactive: all assays above
